In PMC3428507 (Journal of molecular biology, 2012):

Assays:
Pf1 PHD1 [1] = target: T1, Pf1 PHD1 (Homo sapiens, UniProt Q96QT6); assay: Pulldown of GST-Pf1 PHD1 with biotinylated histone H3 peptides; type: binding; conditions: GST-Pf1 PHD1 (residues 53–103); wash 50 mM Tris pH 7.5, 150 mM NaCl, 0.05% NP-40; SDS-PAGE, Coomassie
In short: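 GST-Pf1 PHD1 (53–103) and GST-Pf1 PHD2 (268–319) came from E. coli and were eluted from glutathione resin with glutathione. They were incubated with an array of biotinylated histone H3 peptides on avidin beads. Washes also held 0.3 mg/ml BSA and 1 mM DTT. Bound protein was resolved by SDS-PAGE.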

Pf1 PHD1 [2] = target: T1, Pf1 PHD1; type: binding; conditions: even at molar concentrations; unpublished data
Pf1 PHD2 = assay: NMR titration of Pf1 PHD2 with small molecule mimics of histone modifications; type: binding, human; conditions: unpublished data
MRG15 CD = MRG15 CD (Homo sapiens, UniProt Q9UBU8); assay: NMR titration of 15N-labeled MRG15 CD with methyllysine peptides/ligands; type: binding
Chain of MRG15 CD (Q9UBU8 1-90 isoform Q9UBU8-2): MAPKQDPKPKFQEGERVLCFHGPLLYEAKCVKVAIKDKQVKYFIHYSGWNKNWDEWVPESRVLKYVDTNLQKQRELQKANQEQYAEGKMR

[3] = test system: Pf1 PHD1/MBD (residues 48–241); assay: NMR of 15N-labeled Pf1 PHD1/MBD with MRG15 proteins; type: binding, human; conditions: equimolar; 20 mM Tris pH 7.5, 50 mM NaCl, 10 μM ZnSO4, 15 mM DTT, 0.2% NaN3, 25 °C

T1 sequence (Q96QT6 48-116): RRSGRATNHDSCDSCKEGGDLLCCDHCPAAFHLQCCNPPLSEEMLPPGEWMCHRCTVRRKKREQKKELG

binding to Pf1 PHD1 in pulldown (Pf1 PHD1 [1])	Molecule	interaction with Pf1 PHD2 in NMR titrations (Pf1 PHD2)	further results
failed to do so	18–37: biotinylated H3 peptide spanning residues 18–37		
	CC(=O)NCCCC[C@H](N)C(=O)O [acetyllysine]	lack of any interaction	interaction with Pf1 PHD1 in NMR titrations (Pf1 PHD1 [2]): neither trimethyllysine nor acetyllysine interacted with Pf1 PHD1
	N[C@@H](COP(=O)(O)O)C(=O)O [phosphoserine]	lack of any interaction	
	C[C@@H](OP(=O)(O)O)[C@H](N)C(=O)O [phosphothreonine]	lack of any interaction	
	C[N+](C)(C)CCCC[C@H](N)C(=O)O [trimethyllysine]	lack of any interaction	Kd (MRG15 CD): 11 ± 3.3 mM; perturbations in the MRG15 CD NMR spectrum (MRG15 CD; pH 7.5, 25 °C): induced a similar pattern of perturbations in the NMR spectrum of MRG15 CD as the aforementioned peptides; interaction with Pf1 PHD1 in NMR titrations (Pf1 PHD1 [2]): neither trimethyllysine nor acetyllysine interacted with Pf1 PHD1
bound to Pf1 PHD1	H3 peptide spanning residues 1–20: unmodified biotinylated histone H3 peptide spanning residues 1–20		
failed to do so	H3 peptides spanning residues 27–46: biotinylated H3 peptide spanning residues 27–46		
	MRG15 MRG: MRG domain of MRG15 (residues 155–323)		effect on 15N-Pf1 PHD1/MBD spectrum [3]: disappearance of resonances corresponding to the PHD1 domain
	dimethylarginine	lack of any interaction	
